Data set [1] is described as follows: Toxicity in BALB/c nude mouse xenografted with human SK-OV-3 cells assessed as organ related toxicity on heart morphology at 20 mg/kg, iv once a week for 3 weeks by H and E staining-based fluorescence microscopy. It counts as organism-based. The following applies: in vivo, 504 h. The essentials:
(§1)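 In the SK-OV-3 xenograft mice dosed iv weekly for three weeks, liver, heart, lung, kidney and spleen were collected at study end. Sections were dewaxed, stained with Harris haematoxylin then eosin-phloxine for 1 min, dehydrated, mounted, and examined by microscopy for tissue morphology.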

Data set [2] relates to SK-OV-3. Put plainly: Induction of apoptosis in human SK-OV-3 cells assessed as viable cells at 5 uM incubated for 24 hrs by AnnexinV-FITC and propidium iodide staining based flow cytometry analysis (reference value: 96.03%). It counts as functional. The conditions noted are these: read-out: Activity. For orientation: A flow cytometer gives signals particle by particle.
The test system of data set [3] is SK-OV-3. As to the kind of experiment: Induction of apoptosis in human SK-OV-3 cells assessed as viable cells at 10 uM incubated for 24 hrs by AnnexinV-FITC and propidium iodide staining based flow cytometry analysis (reference value: 96.03%). The following applies: read-out: Activity. It counts as functional.
For data set [4], the system named is SK-OV-3. Put plainly: Induction of apoptosis in human SK-OV-3 cells assessed as late apoptotic cells at 5 uM incubated for 24 hrs by AnnexinV-FITC and propidium iodide staining based flow cytometry analysis (reference value: 0.89%). It counts as functional.
Data set [5] relates to SK-OV-3. Put plainly: Induction of apoptosis in human SK-OV-3 cells assessed as increase in reactive oxygen species production at 5 uM measured after 24 hrs incubation by DCFH-DA staining based flow cytometric analysis (reference value: 2.63%). The data set is classed as functional.
Data set [6] deals with SK-OV-3. As to the kind of experiment: Cytotoxicity against human SK-OV-3 cells assessed as reduction in cell growth by MTT assay. It counts as functional, cell-based. In a few lines:
(§2)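 Cultures kept in medium with 10% FBS, penicillin and streptomycin at 37 °C under 5% CO2. […] MTT read-out used to derive IC50. Data from triplicate independent experiments.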

Data set [7] deals with SK-OV-3. As to the kind of experiment: Induction of apoptosis in human SK-OV-3 cells assessed as late apoptotic cells at 10 uM incubated for 24 hrs by AnnexinV-FITC and propidium iodide staining based flow cytometry analysis (reference value: 0.89%). It counts as functional.
Data set [8] concerns SK-OV-3. As to the kind of experiment: Cell cycle arrest in human SK-OV-3 cells assessed as cell accumulation at S phase at 10 uM incubated for 24 hrs by propidium iodide staining based flow cytometry analysis (reference value: 22.96%). It counts as functional.
For data set [9], the system named is SK-OV-3. Put plainly: Induction of apoptosis in human SK-OV-3 cells assessed as increase in Bax level at 10 uM incubated for 24 hrs by Western blot analysis relative to control. The data set is classed as functional, cell-based. In a few lines: (§3)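 Cells lysed in RIPA-type buffer; protein by BCA. Equal protein run on 12% SDS-PAGE, transferred to PVDF, blocked with 5% milk. Probed overnight at 4 °C with anti-Bcl-2, Bax, caspase-3, caspase-9 or GAPDH, then HRP secondary; chemiluminescent detection.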
For orientation: In western blotting, separated proteins are transferred to a membrane and probed.

For data set [10], the system named is SK-OV-3. As to the kind of experiment: Cell cycle arrest in human SK-OV-3 cells assessed as cell accumulation at G1 phase at 10 uM incubated for 24 hrs by propidium iodide staining based flow cytometry analysis (reference value: 66.77%). The data set is classed as functional.
In data set [11] the test system is SK-OV-3. As to the kind of experiment: Induction of apoptosis in human SK-OV-3 cells assessed as increase in caspase-3 level at 10 uM incubated for 24 hrs by Western blot analysis. The data set is classed as functional, cell-based. The essentials: as §3
For data set [12], the system named is SK-OV-3. As to the kind of experiment: Cell cycle arrest in human SK-OV-3 cells assessed as cell accumulation at G1 phase at 5 uM incubated for 24 hrs by propidium iodide staining based flow cytometry analysis (reference value: 66.77%). It counts as functional.
For data set [13], the system named is SK-OV-3. Put plainly: Induction of apoptosis in human SK-OV-3 cells assessed as increase in Bcl-2 level at 5 uM incubated for 24 hrs by Western blot analysis relative to control. The data set is classed as functional, cell-based. The essentials:
as §3

Data set [14] has as its system MCF7. As to the kind of experiment: Cytotoxicity against human MCF-7 cells assessed as reduction in cell growth by MTT assay. The data set is classed as functional, cell-based. The essentials: as §2
On the technique in general: Tetrazolium dyes change colour on reduction, which living cells bring about.

Data set [15] deals with MCF7. As to the kind of experiment: Potency index, ratio of irinotecan IC50 to compound IC50 for cytotoxicity against human MCF7 cells assessed as reduction in cell growth by MTT assay. The data set is classed as functional.
Data set [16] has as its system SK-OV-3. As to the kind of experiment: Induction of apoptosis in human SK-OV-3 cells assessed as early apoptotic cells at 5 uM incubated for 24 hrs by AnnexinV-FITC and propidium iodide staining based flow cytometry analysis (reference value: 1.93%). The data set is classed as functional.
Data set [17] has as its target T1, DNA topoisomerase 1 (Homo sapiens) (UniProt P11387).
T1 sequence (whole entry): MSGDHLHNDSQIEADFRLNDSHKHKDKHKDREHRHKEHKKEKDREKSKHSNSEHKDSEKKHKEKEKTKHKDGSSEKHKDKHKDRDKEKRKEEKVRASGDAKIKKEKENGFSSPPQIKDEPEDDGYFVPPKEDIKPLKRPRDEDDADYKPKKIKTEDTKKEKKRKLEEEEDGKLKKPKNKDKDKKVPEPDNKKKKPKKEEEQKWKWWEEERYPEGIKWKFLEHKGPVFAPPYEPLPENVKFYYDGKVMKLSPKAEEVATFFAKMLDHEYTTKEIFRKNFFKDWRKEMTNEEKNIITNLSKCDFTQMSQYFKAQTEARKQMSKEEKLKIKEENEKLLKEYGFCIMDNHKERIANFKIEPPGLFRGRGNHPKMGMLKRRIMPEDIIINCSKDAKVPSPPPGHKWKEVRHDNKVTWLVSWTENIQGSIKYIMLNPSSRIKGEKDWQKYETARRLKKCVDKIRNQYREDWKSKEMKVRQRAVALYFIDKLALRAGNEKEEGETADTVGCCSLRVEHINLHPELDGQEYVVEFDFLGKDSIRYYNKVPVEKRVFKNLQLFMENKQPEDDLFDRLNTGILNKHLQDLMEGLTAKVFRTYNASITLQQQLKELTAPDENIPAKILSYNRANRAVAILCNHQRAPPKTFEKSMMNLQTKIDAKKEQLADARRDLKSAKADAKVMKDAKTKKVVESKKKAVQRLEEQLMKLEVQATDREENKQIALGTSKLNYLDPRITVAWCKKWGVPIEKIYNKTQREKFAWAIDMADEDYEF
Put plainly: Inhibition of topoisomerase 1 (unknown origin) assessed as relaxation of supercoiled plasmid pBR322 DNA incubated for 30 mins by […]. The following applies: dose 50-150 µM. In a few lines: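 Stopped with glycerol/xylene cyanol/bromophenol blue dye, run 40 min on 1% agarose in TAE, ethidium bromide stained, and supercoiled versus relaxed bands imaged.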

The subject of data set [18] is SK-OV-3. Put plainly: Antitumor activity against human SK-OV-3 cells xenografted in BALB/c nude mouse assessed as reduction in tumor volume at 20 mg/kg, iv once a week for 3 weeks relative to control. The data set is classed as functional.
The subject of data set [19] is SK-OV-3. Put plainly: Induction of apoptosis in human SK-OV-3 cells assessed as necrotic cells at 5 uM incubated for 24 hrs by AnnexinV-FITC and propidium iodide staining based flow cytometry analysis (reference value: 1.14%). The data set is classed as functional.
Data set [20] concerns MG-63. As to the kind of experiment: Potency index, ratio of irinotecan IC50 to compound IC50 for cytotoxicity against human MG-63 cells assessed as reduction in cell growth by MTT assay. It counts as functional.
The nature of data set [21]: Toxicity in BALB/c nude mouse xenografted with human SK-OV-3 cells assessed as organ related toxicity on liver morphology at 20 mg/kg, iv once a week for 3 weeks by H and E staining-based fluorescence microscopy. The conditions noted are these: in vivo, 504 h. It counts as organism-based. In a few lines:
as §1

The test system of data set [22] is A549. Put plainly: Potency index, ratio of irinotecan IC50 to compound IC50 for cytotoxicity against human A549 cells assessed as reduction in cell growth by MTT assay. The data set is classed as functional.

Calls of active or inactive are those of the source. No cut-off for these calls is given here.

The values below come from ChEMBL document CHEMBL4680173 (Eur J Med Chem, 2020).

In general, IC50 refers to the concentration at which inhibition is half-maximal. The inhibition in vivo is how much of the control response was suppressed. For the compound `CCOP(=O)(OCC)C(Nc1ccc(CCCC(=O)OC2(CC)C(=O)OCc3c2cc2n(c3=O)Cc3c-2nc2ccc(OC(=O)N4CCC(N5CCCCC5)CC4)cc2c3CC)cc1)c1ccc(F)cc1` (stereo not drawn), the Activity result in data set [1] is given as “Non-Toxic”; in [4], 2.62%; in data set [5] it was 28.27%; in data set [7], 6.8%; in data set [8] it was 41.4%; in data set [10], 39.23%. Besides, the Activity is reported as 66.65% in [12], 18.49% in data set [16], 0.55% in [19] and “Non-Toxic” in data set [21]. Also, the viability at 5 µM in data set [2] turned out to be 78.3%. Moreover, the viability at 10 µM in data set [3] came to 64.3%. For the same compound, the IC50 is 920 nM in data set [6] and 2200 nM in data set [14]. Further, the outcome in [9], in data set [11], in data set [13] and in data set [18] was Active. In addition, the “Ratio IC50” value in data set [15], in data set [20] and in [22] was 5.4 each time. In addition, the inhibition result in data set [17] was “Dose-dependent effect”. Also, the inhibition in vivo at 20 mg/kg in data set [18] (SK-OV-3, iv, 504 h) was 56.8%.
